Reference: ChEMBL document CHEMBL4689842, “EUbOPEN Chemogenomics Library wave 1” (2021)

Legend:
Format in all cases: toxicity, cell-based
U2OS [1] = experiment: Multiplex assay against U2OS; conditions: human
How it was run: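 Live cells were stained at seeding with Hoechst33342, BioTracker Green Microtubule Cytoskeleton Dye, MitoTracker Red and Annexin V Alexa Fluor 680. Following compound addition, they were imaged on a CQ1 microscope at 37°C and 5% CO2 and gated by CellPathfinder machine learning into Hoechst high-intensity objects or normal cells, with normal cells split into healthy, pyknosed or fragmented nuclei and pyknosed cells into mitotic or apoptotic. Tubulin, mitochondrial-mass and membrane-permeability phenotypes are per cents of healthy-nucleus cells.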

Fibroblast = experiment: Incucyte cell viability with human fibroblast; conditions: 10 µM, compound concentration 10 uM; note: filed as whole numbers so only -1 and 0 and 1 occur
HEK-293T = experiment: Incucyte cell viability with HEK293T; conditions: human, 10 µM, compound concentration 10 uM; note: filed as whole numbers so only -1 and 0 and 1 occur
U2OS [2] = experiment: Incucyte cell viability with U2OS; conditions: human, 10 µM, compound concentration 10 uM; note: filed as whole numbers so only -1 and 0 and 1 occur
[3] = 24 h, 10 µM, compound concentration 10 uM, replicate 1
[4] = 24 h, 10 µM, compound concentration 10 uM, replicate 2
[5] = 48 h, 1 µM, compound concentration 1 uM, replicate 1
[6] = 48 h, 1 µM, compound concentration 1 uM, replicate 2
[7] = 48 h, 10 µM, compound concentration 10 uM, replicate 1
[8] = 48 h, 10 µM, compound concentration 10 uM, replicate 2
[9] = 0 h, replicate number 2, timepoint 0 hours
[10] = 24 h, replicate number 1, timepoint 24 hours
[11] = 18 h, replicate number 1, timepoint 18 hours

SMILES: N#CCNC(=O)c1ccc(-c2ccnc(Nc3ccc(N4CCOCC4)cc3)n2)cc1 [MOMELOTINIB]
- Population Mitochondria Different-Phenotype (%) (U2OS [1]; [3]): 20%
- Population Mitotic Cells (%) (U2OS [1]; [3]): 38%
- Population Normal (%) (U2OS [1]; [3]): 91%
- Population Pyknosed Nuclei (%) (U2OS [1]; [3]): 33%
- Population Tubulin-Different-Phenotype (%) (U2OS [1]; [3]): 20%
- Total Cell Count (U2OS [1]; [3]): 194
- Population Apoptotic (%) (U2OS [1]; [4]): 45%
- Population Fragmented Nuclei (%) (U2OS [1]; [4]): 31%
- Population Healthy Nuclei (%) (U2OS [1]; [4]): 52%
- Population Hoechst High Intensity Objects (%) (U2OS [1]; [4]): 5%
- Population Membrane Permeable-Phenotype (%) (U2OS [1]; [4]): 28%
- Population Mitochondria Different-Phenotype (%) (U2OS [1]; [4]): 34%
- Population Mitotic Cells (%) (U2OS [1]; [4]): 54%
- Population Normal (%) (U2OS [1]; [4]): 94%
- Population Pyknosed Nuclei (%) (U2OS [1]; [4]): 16%
- Population Tubulin-Different-Phenotype (%) (U2OS [1]; [4]): 14%
- Total Cell Count (U2OS [1]; [4]): 59
- Population Apoptotic (%) (U2OS [1]; [5]): 27%
- Population Fragmented Nuclei (%) (U2OS [1]; [5]): 9%
- Population Healthy Nuclei (%) (U2OS [1]; [5]): 82%
- Population Hoechst High Intensity Objects (%) (U2OS [1]; [5]): 3%
- Population Membrane Permeable-Phenotype (%) (U2OS [1]; [5]): 2%
- Population Mitochondria Different-Phenotype (%) (U2OS [1]; [5]): 18%
- Population Mitotic Cells (%) (U2OS [1]; [5]): 72%
- Population Normal (%) (U2OS [1]; [5]): 96%
- Population Pyknosed Nuclei (%) (U2OS [1]; [5]): 7%
- Population Tubulin-Different-Phenotype (%) (U2OS [1]; [5]): 19%
- Total Cell Count (U2OS [1]; [5]): 3211
- Population Apoptotic (%) (U2OS [1]; [6]): 100%
- Population Fragmented Nuclei (%) (U2OS [1]; [6]): 7%
- Population Healthy Nuclei (%) (U2OS [1]; [6]): 89%
- Population Hoechst High Intensity Objects (%) (U2OS [1]; [6]): 2%
- Population Membrane Permeable-Phenotype (%) (U2OS [1]; [6]): 8%
- Population Mitochondria Different-Phenotype (%) (U2OS [1]; [6]): 17%
- Population Mitotic Cells (%) (U2OS [1]; [6]): 0%
- Population Normal (%) (U2OS [1]; [6]): 97%
- Population Pyknosed Nuclei (%) (U2OS [1]; [6]): 2%
- Population Tubulin-Different-Phenotype (%) (U2OS [1]; [6]): 22%
- Total Cell Count (U2OS [1]; [6]): 3226
- Population Apoptotic (%) (U2OS [1]; [7]): 72%
- Population Fragmented Nuclei (%) (U2OS [1]; [7]): 29%
- Population Healthy Nuclei (%) (U2OS [1]; [7]): 26%
- Population Hoechst High Intensity Objects (%) (U2OS [1]; [7]): 4%
- Population Membrane Permeable-Phenotype (%) (U2OS [1]; [7]): 20%
- Population Mitochondria Different-Phenotype (%) (U2OS [1]; [7]): 20%
- Population Mitotic Cells (%) (U2OS [1]; [7]): 27%
- Population Normal (%) (U2OS [1]; [7]): 95%
- Population Pyknosed Nuclei (%) (U2OS [1]; [7]): 43%
- Population Tubulin-Different-Phenotype (%) (U2OS [1]; [7]): 25%
- Total Cell Count (U2OS [1]; [7]): 241
- Population Apoptotic (%) (U2OS [1]; [8]): 53%
- Population Fragmented Nuclei (%) (U2OS [1]; [8]): 33%
- Population Healthy Nuclei (%) (U2OS [1]; [8]): 44%
- Population Hoechst High Intensity Objects (%) (U2OS [1]; [8]): 11%
- Population Membrane Permeable-Phenotype (%) (U2OS [1]; [8]): 26%
- Population Mitochondria Different-Phenotype (%) (U2OS [1]; [8]): 38%
- Population Mitotic Cells (%) (U2OS [1]; [8]): 46%
- Population Normal (%) (U2OS [1]; [8]): 88%
- Population Pyknosed Nuclei (%) (U2OS [1]; [8]): 22%
- Population Tubulin-Different-Phenotype (%) (U2OS [1]; [8]): 26%
- Total Cell Count (U2OS [1]; [8]): 71
- Growth Rate (Fibroblast; [9]): 0
- Growth Rate (Fibroblast; [10]): 1
- Growth Rate (HEK-293T; 0 h, replicate number 1, timepoint 0 hours): 0
- Growth Rate (HEK-293T; [11]): 0
- Growth Rate (HEK-293T; 18 h, replicate number 2, timepoint 18 hours): 1
- Growth Rate (HEK-293T; [10]): 0
- Growth Rate (U2OS [2]; [9]): 1
- Growth Rate (U2OS [2]; 12 h, replicate number 1, timepoint 12 hours): 1
- Growth Rate (U2OS [2]; [11]): 0
- Growth Rate (U2OS [2]; [10]): 0
